{"source": "ChEMBL document CHEMBL1148398", "about": "“Design, synthesis, and biological evaluation of thio-containing compounds with serum HDL-cholesterol-elevating properties” (2004)", "key": {"Cricetinae gen. sp. [1]": {"tested_on": "Cricetinae gen. sp.", "test": "Percent change in low-density lipoprotein cholesterol following oral administration of compound in hypercholesterolemic hamsters at 100 mg/kg/day for 14 days", "type": "functional", "outline": "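Male Syrian Golden hamsters pre-fed chow plus 0.25% cholesterol for 2 weeks and kept on it. Dosed 100 mg/kg/day by oral gavage in 2% Tween 80/saline for 14 days. Serum total cholesterol and glycerol-blanked triglycerides read enzymatically; lipoproteins separated by FPLC with cholesterol measured in each fraction. % change versus vehicle controls; six per group, p < 0.05.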"}, "Rattus norvegicus [2]": {"tested_on": "Rattus norvegicus", "test": "Effect of compound on gain in body weight in 4th group of normal chow-fed male rats after a dose of 10 mg/kg/day", "type": "functional", "outline": "(§1)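 Male Sprague–Dawley CD rats (60–80 g) on standard chow under a reversed 12 h light/dark cycle. Compound was suspended in 1.3% Tween 80/0.25% CMC and given as a single daily oral gavage dose for 4 days. Rats were fasted overnight and killed 24 h after the last dose. Serum ALT, AST, ALKP and LDH were read on a clinical analyzer. Weight gain was start versus end weight. Mean ± SEM, n = 6.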"}, "Rattus norvegicus [3]": {"tested_on": "Rattus norvegicus", "test": "Effect of compound on gain in body weight in 6th group of normal chow-fed male rats after a dose of 50 mg/kg/day", "type": "functional", "outline": "as §1"}, "Rattus norvegicus [4]": {"tested_on": "Rattus norvegicus", "test": "Percent change in total plasma cholesterol following oral administration of compound in normal chow-fed rats at 100 mg/kg/day for 4 days", "type": "functional", "outline": "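Chow-fed male Sprague–Dawley CD rats, 60–80 g, gavaged 100 mg/kg/day for 4 days in 1.3% Tween 80/0.25% CMC. Fasted overnight, bled 24 h after the last dose. Total cholesterol and glycerol-blanked triglycerides read enzymatically; lipoproteins by FPLC with cholesterol per fraction. % change versus control; six per group, p < 0.05.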"}, "Rattus norvegicus [5]": {"tested_on": "Rattus norvegicus", "test": "Effect of compound on aspartate aminotransferase (AST) levels in 1st group of normal chow-fed male rats after a dose of 1 mg/kg/day", "type": "functional, organism-based", "outline": "as §1"}, "Rattus norvegicus [6]": {"tested_on": "Rattus norvegicus", "test": "Effect of compound on liver weight in 5th group of normal chow-fed male rats after a dose of 20 mg/kg/day", "type": "functional", "outline": "(§2)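 Male Sprague–Dawley CD rats, 60–80 g, on chow with a reverse 12 h light/dark cycle. Given one oral gavage dose daily for 4 days, suspended in 1.3% Tween 80/0.25% CMC. Fasted overnight and sacrificed 24 h after the last dose for blood and liver. Serum liver enzymes read on a clinical analyzer. Six per group, mean ± SEM.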"}, "Rattus norvegicus [7]": {"tested_on": "Rattus norvegicus", "test": "Effect of compound on serum high-density lipoprotein cholesterol concentration in chow-fed male rats at a dose of 10 mg/kg/day", "type": "functional, organism-based", "outline": "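Separate dose-response study in male Sprague–Dawley CD rats, 60–80 g, on chow. Oral gavage once daily for 4 days in 1.3% Tween 80 / 0.25% CMC; fasted overnight, bled 24 h after last dose. Apo-A1 by ELISA with rabbit anti-rat primary, alkaline phosphatase-conjugated anti-rabbit IgG and p-nitrophenyl phosphate substrate. HDL-C by FPLC fractionation. Mean ± SEM, six per group.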"}, "Rattus norvegicus [8]": {"tested_on": "Rattus norvegicus", "test": "Effect of compound on lactic dehydrogenase (LDH) levels in 3rd group of normal chow-fed male rats after a dose of 5 mg/kg/day", "type": "functional, organism-based", "outline": "as §1"}, "Rattus norvegicus [9]": {"tested_on": "Rattus norvegicus", "test": "Effect of compound on lactic dehydrogenase (LDH) levels in 4th group of normal chow-fed male rats after a dose of 10 mg/kg/day", "type": "functional, organism-based", "outline": "as §2"}, "Rattus norvegicus [10]": {"tested_on": "Rattus norvegicus", "test": "Effect of compound on high-density lipoprotein cholesterol levels in 1st group of normal chow-fed male rats after a dose of 1 mg/kg/day", "type": "functional, organism-based"}, "Rattus norvegicus [11]": {"tested_on": "Rattus norvegicus", "test": "Effect of compound on very low-density lipoprotein cholesterol levels in 3rd group of normal chow-fed male rats after a dose of 5 mg/kg/day", "type": "functional, organism-based", "outline": "(§3)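 Male Sprague–Dawley CD rats (60–80 g) on Purina 5001 chow with a reverse 12 h light/dark cycle. Dosed once daily by oral gavage for 4 days, suspended in 1.3% Tween 80 / 0.25% CMC. Fasted overnight and bled 24 h after the last dose. Serum TC and glycerol-blanked TG measured enzymatically; VLDL-C by FPLC fractionation with cholesterol assay. n=6, mean ± SEM.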"}, "Rattus norvegicus [12]": {"tested_on": "Rattus norvegicus", "test": "Effect of compound on very low-density lipoprotein cholesterol levels in 4th group of normal chow-fed male rats after a dose of 10 mg/kg/day", "type": "functional, organism-based", "outline": "as §3"}, "[13]": {"test": "Effect on serum lipids in 7th group of normal chow-fed male rats after a dose of 100 mg/kg/day was evaluated as ratio of total plasma cholesterol levels to high-density lipoprotein cholesterol levels", "type": "functional", "outline": "(§4)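 Male Sprague–Dawley CD rats, 60–80 g, chow-fed, dosed by oral gavage daily for 4 days in 1.3% Tween 80/0.25% CMC. Fasted overnight, bled 24 h after the last dose. Serum total cholesterol by enzymatic reagent; HDL-C from cholesterol in FPLC fractions; TPC/HDL-C ratio calculated. Six per group, mean ± SEM.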"}, "[14]": {"test": "Effect on serum lipids in 1st group of normal chow-fed male rats after a dose of 1 mg/kg/day was evaluated as ratio of total plasma cholesterol levels to high-density lipoprotein cholesterol levels", "type": "functional", "outline": "as §4"}, "Mesocricetus auratus [15]": {"tested_on": "Mesocricetus auratus", "test": "Effect of compound on liver weight in 4th group of cholesterol-fed male hamsters at 100 mg/kg/day after 14 days of treatment"}, "Cricetinae gen. sp. [16]": {"tested_on": "Cricetinae gen. sp.", "test": "Effect of compound on thyroxine levels in 4th group of cholesterol-fed male hamsters at 100 mg/kg/day after 14 days of treatment", "conditions": "Mesocricetus auratus"}, "Cricetinae gen. sp. [17]": {"tested_on": "Cricetinae gen. sp.", "test": "Effect of compound on triglycerides level in 2nd group of cholesterol-fed male hamsters at 10 mg/kg/day after 14 days of treatment", "conditions": "Mesocricetus auratus"}, "Cricetinae gen. sp. [18]": {"tested_on": "Cricetinae gen. sp.", "test": "Effect of compound on triglycerides level in 3rd group of cholesterol-fed male hamsters at 30 mg/kg/day after 14 days of treatment", "conditions": "Mesocricetus auratus"}, "Mesocricetus auratus [19]": {"tested_on": "Mesocricetus auratus", "test": "Effect of compound on gain in body weight in 4th group of cholesterol-fed male hamsters at 100 mg/kg/day after 14 days of treatment"}, "Cricetinae gen. sp. [20]": {"tested_on": "Cricetinae gen. sp.", "test": "Effect of compound on lactic dehydrogenase (LDH) levels in 2nd group of cholesterol-fed male hamsters at 10 mg/kg/day after 14 days of treatment", "conditions": "Mesocricetus auratus"}, "Cricetinae gen. sp. [21]": {"tested_on": "Cricetinae gen. sp.", "test": "Effect of compound on lactic dehydrogenase (LDH) levels in 4th group of cholesterol-fed male hamsters at 100 mg/kg/day after 14 days of treatment", "conditions": "Mesocricetus auratus"}, "Cricetinae gen. sp. [22]": {"tested_on": "Cricetinae gen. sp.", "test": "Effect of compound on aspartate aminotransferase (AST) levels in 4th group of cholesterol-fed male hamsters at 100 mg/kg/day after 14 days of treatment", "conditions": "Mesocricetus auratus"}, "Cricetinae gen. sp. [23]": {"tested_on": "Cricetinae gen. sp.", "test": "Effect of compound on low-density lipoprotein cholesterol levels in 2nd group of cholesterol-fed male hamsters at 10 mg/kg/day after 14 days of treatment", "conditions": "Mesocricetus auratus"}, "Cricetinae gen. sp. [24]": {"tested_on": "Cricetinae gen. sp.", "test": "Effect of compound on very low-density lipoprotein cholesterol levels in 1st group of cholesterol-fed male hamsters at 3 mg/kg/day after 14 days of treatment", "conditions": "Mesocricetus auratus"}}}
{"compound": "CCN1CC(=O)N(c2cc(Cl)ccc2C)C1=S", "values": [{"measurement": "Change", "setting": "Cricetinae gen. sp. [1]", "result": -30.1, "unit": "%"}, {"measurement": "Body weight", "setting": "Rattus norvegicus [2]", "result": 33.2, "unit": "g"}, {"measurement": "Body weight", "setting": "Rattus norvegicus [3]", "result": 27.5, "unit": "g"}, {"measurement": "Change", "setting": "Rattus norvegicus [4]", "result": 72.8, "unit": "%"}, {"measurement": "Level", "setting": "Rattus norvegicus [5]", "result": 216, "unit": "U l-1"}, {"measurement": "Liver weight", "setting": "Rattus norvegicus [6]", "result": 8.2, "unit": "g"}, {"measurement": "Serum level", "setting": "Rattus norvegicus [7]", "result": 73.1, "unit": "mg/dL"}, {"measurement": "Level", "setting": "Rattus norvegicus [8]", "result": 743, "unit": "U l-1"}, {"measurement": "Level", "setting": "Rattus norvegicus [9]", "result": 553, "unit": "U l-1"}, {"measurement": "Serum level", "setting": "Rattus norvegicus [10]", "result": 38, "unit": "mg/dL"}, {"measurement": "Serum level", "setting": "Rattus norvegicus [11]", "result": 3.9, "unit": "mg/dL"}, {"measurement": "Serum level", "setting": "Rattus norvegicus [12]", "result": 3.4, "unit": "mg/dL"}, {"measurement": "Ratio", "setting": "[13]", "result": 1.56}, {"measurement": "Ratio", "setting": "[14]", "result": 1.45}, {"measurement": "Liver weight", "setting": "Mesocricetus auratus [15]", "result": 8.95, "unit": "g"}, {"measurement": "Serum level", "setting": "Cricetinae gen. sp. [16]", "result": 4.02, "unit": "µg/dL"}, {"measurement": "Serum level", "setting": "Cricetinae gen. sp. [17]", "result": 455, "unit": "mg/dL"}, {"measurement": "Serum level", "setting": "Cricetinae gen. sp. [18]", "result": 433, "unit": "mg/dL"}, {"measurement": "Body weight", "setting": "Mesocricetus auratus [19]", "result": 9, "unit": "g"}, {"measurement": "Level", "setting": "Cricetinae gen. sp. [20]", "result": 1310, "unit": "U l-1"}, {"measurement": "Level", "setting": "Cricetinae gen. sp. [21]", "result": 1390, "unit": "U l-1"}, {"measurement": "Level", "setting": "Cricetinae gen. sp. [22]", "result": 424, "unit": "U l-1"}, {"measurement": "Serum level", "setting": "Cricetinae gen. sp. [23]", "result": 136, "unit": "mg/dL"}, {"measurement": "Serum level", "setting": "Cricetinae gen. sp. [24]", "result": 115, "unit": "mg/dL"}]}
